Experimental data as given in ChEMBL document CHEMBL3085721, “Nonhydrolyzable ATP analogues as selective inhibitors of human NPP1: a combined computational/experimental study” (J Med Chem, 2013).

Biological target: T1, Ectonucleotide pyrophosphatase/phosphodiesterase family member 3 (Homo sapiens) (UniProt O14638)
T1 sequence (whole entry): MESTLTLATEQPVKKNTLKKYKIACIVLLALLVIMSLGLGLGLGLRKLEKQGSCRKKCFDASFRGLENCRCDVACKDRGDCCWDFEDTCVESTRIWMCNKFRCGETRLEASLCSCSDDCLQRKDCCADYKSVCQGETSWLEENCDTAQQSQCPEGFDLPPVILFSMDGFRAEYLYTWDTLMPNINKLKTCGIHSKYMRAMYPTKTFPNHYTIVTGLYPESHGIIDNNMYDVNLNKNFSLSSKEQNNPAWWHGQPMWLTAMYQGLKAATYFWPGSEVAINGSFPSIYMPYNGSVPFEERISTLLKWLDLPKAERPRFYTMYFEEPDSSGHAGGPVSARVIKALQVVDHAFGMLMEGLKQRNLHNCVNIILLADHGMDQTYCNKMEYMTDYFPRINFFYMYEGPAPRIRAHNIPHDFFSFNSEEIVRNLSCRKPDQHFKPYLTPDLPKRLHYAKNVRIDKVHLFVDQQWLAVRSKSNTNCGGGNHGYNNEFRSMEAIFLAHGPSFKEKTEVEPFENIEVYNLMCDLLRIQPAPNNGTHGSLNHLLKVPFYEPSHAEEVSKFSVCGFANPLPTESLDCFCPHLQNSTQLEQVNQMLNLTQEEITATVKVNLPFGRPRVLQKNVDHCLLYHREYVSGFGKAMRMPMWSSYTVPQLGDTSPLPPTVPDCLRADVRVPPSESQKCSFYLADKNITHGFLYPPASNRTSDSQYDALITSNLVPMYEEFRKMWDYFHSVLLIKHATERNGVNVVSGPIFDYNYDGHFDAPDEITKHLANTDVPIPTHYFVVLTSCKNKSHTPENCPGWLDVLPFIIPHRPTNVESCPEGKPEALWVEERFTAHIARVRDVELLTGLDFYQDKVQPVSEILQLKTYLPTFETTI
Assay: Inhibition of NPP3 in human HTB-85 cells assessed as production of p-nitrophenol using pnp-TMP at 100 uM measured after 20 mins by spectrophotometry
Assay type: cell-based
Conditions: not given
Method in brief: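 Intact osteocarcinoma HTB85 (SaOS-2) cells in 24-well plates, 0.5 mL incubation mixture, analogue and pnp-TMP each at 100 μM. After 20 min an aliquot was read for p-nitrophenol at 410 nm. Substrate alone set as 100%. Mean ± SD of three experiments in triplicate.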

Structure (SMILES)	inhibition [%]
CSc1nc(N)c2ncn([C@@H]3O[C@H](COP(=O)(O)C(F)(F)P(=O)(O)O)[C@@H](O)[C@H]3O)c2n1	41
B[P@](=O)(OC[C@H]1O[C@@H](n2cnc3c(N)ncnc32)[C@H](O)[C@@H]1O)OP(=O)(O)CP(=O)(O)O	41
B[P@](=O)(OC[C@H]1O[C@@H](n2cnc3c(N)nc(SC)nc32)[C@H](O)[C@@H]1O)OP(=O)(O)CP(=O)(O)O	90
B[P@@](=O)(OC[C@H]1O[C@@H](n2cnc3c(N)ncnc32)[C@H](O)[C@@H]1O)OP(=O)(O)CP(=O)(O)O	90

Biological target: T1, Ectonucleotide pyrophosphatase/phosphodiesterase family member 3 (Homo sapiens)
Assay: Inhibition of human NPP3 expressed in COS7 cells assessed as production of p-nitrophenol using pnp-TMP as the substrate preincubated at 100 uM for 3 mins before substrate addition measured after 15 mins […]
Assay type: cell-based
Conditions: COS-7
Method in brief: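 Crude extracts of COS-7 cells transiently transfected with human NPP1 or NPP3, preincubated 3 min at 37 °C in 1 mM CaCl2, 140 mM NaCl, 5 mM KCl, 50 mM Tris pH 8.5 with analogue at 100 μM. Reaction started with 100 μM pnp-TMP; p-nitrophenol at 410 nm after 15 min. Activity without analogue set as 100%. Mean ± SD of 3−6 experiments in triplicate.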

Structure (SMILES)	inhibition [%]
CSc1nc(N)c2ncn([C@@H]3O[C@H](COP(=O)(O)C(F)(F)P(=O)(O)O)[C@@H](O)[C@H]3O)c2n1	50
B[P@@](=O)(OC[C@H]1O[C@@H](n2cnc3c(N)nc(SC)nc32)[C@H](O)[C@@H]1O)OP(=O)(O)C(F)(F)P(=O)(O)O	50
